Experimental data as given in ChEMBL document CHEMBL1157789, “Design, synthesis and SAR of phenylamino-substituted 5,11-dihydro-dibenzo[a,d]cyclohepten-10-ones and 11H-dibenzo[b,f]oxepin-10-ones as p38 MAP kinase inhibitors” (Bioorg Med Chem Lett, 2010).

Assay: Inhibition of p38 assessed as rate of ATF-2 phosphorylation by immunosorbent non-radioactive enzyme assay
Procedure, shortened: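 p38α MAP kinase ELISA-type (immunosorbent, non-radioactive) assay. Enzyme was incubated with ATP at 100 µM, ATF-2 as substrate, and test compound at 10^-5 to 10^-8 M. Activity was read as the rate of ATF-2 phosphorylation. SB203580 served as the reference inhibitor.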

SMILES | IC50 [nM]
Nc1ccccc1Nc1ccc2c(c1)Oc1ccccc1CC2=O | 1200
O=C1Cc2ccccc2Oc2cc(Nc3ccccc3)ccc21 | 2920
Nc1cc(F)ccc1Nc1ccc2c(c1)Oc1ccccc1CC2=O | 1630
Nc1ccccc1Nc1ccc2c(c1)CCc1ccccc1C2=O | 50
